In brackets after ≈: the same amount, converted by molar mass. Activity calls are given as the source filed them. No cut-off for these calls is given here.
Columns and labels:
Bacillus cereus = experiment: Antibacterial activity against Bacillus cereus MTCC 430 after 24 hrs; format: functional; conditions: MTCC 430, 24 h
In short: (§1)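 Broth microdilution MIC per NCCLS protocol in Mueller Hinton broth. Strains grown on nutrient agar at 37 °C for 24 h, then suspended in normal saline with 0.05% Tween 20. Inoculum was a McFarland-matched suspension diluted into medium. Compounds were dissolved in DMSO at 1 mg/mL stock and serially twofold diluted, top concentration 50 µg/mL. Plates incubated 35 °C, moist dark chamber, 24 h. MIC read spectrophotometrically.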

Staphylococcus aureus [1] = experiment: Antibacterial activity against methicillin-resistant Staphylococcus aureus ATCC 70069 after 24 hrs; format: functional; conditions: ATCC 70069, 24 h
Klebsiella pneumoniae = experiment: Antibacterial activity against Klebsiella pneumoniae ATCC 27736 after 24 hrs; format: functional; conditions: ATCC 27736, 24 h; in short: as §1
Staphylococcus aureus [2] = experiment: Antibacterial activity against floxacin and methicillin-resistant Staphylococcus aureus ATCC 25923 after 24 hrs; format: functional; conditions: ATCC 25923, 24 h
Pseudomonas aeruginosa = experiment: Antibacterial activity against Pseudomonas aeruginosa ATCC BAA427 after 24 hrs; format: functional, organism-based; in short: as §1
Streptococcus pyogenes = experiment: Antibacterial activity against Streptococcus pyogenes after 24 hrs; format: functional; in short: as §1
Escherichia coli = experiment: Antibacterial activity against Escherichia coli ATCC 9637 after 24 hrs; format: functional, organism-based; in short: as §1
Staphylococcus aureus [3] = experiment: Antibacterial activity against […] Staphylococcus aureus ATCC 29213 after 24 hrs; format: functional; conditions: ATCC 29213, 24 h
Enterococcus faecalis = experiment: Antibacterial activity against Enterococcus faecalis MTCC 439 after 24 hrs; format: functional; conditions: MTCC 439, 24 h; in short: as §1

| SMILES | MIC (Bacillus cereus) [µM] | MIC (Staphylococcus aureus [1]) [µM] | MIC (Klebsiella pneumoniae) [µM] | MIC (Staphylococcus aureus [2]) [µM] | Activity (Pseudomonas aeruginosa) | MIC (Streptococcus pyogenes) [µM] | Activity (Escherichia coli) | MIC (Staphylococcus aureus [3]) [µM] | MIC (Enterococcus faecalis) [µM] |
| --- | --- | --- | --- | --- | --- | --- | --- | --- | --- |
| CC(=O)NC[C@H]1CN(c2ccc(N3CCN(C(=O)C4CC(c5ccc(Cl)c(Cl)c5)=NO4)CC3)c(F)c2)C(=O)O1 (mixture of isomers) | 0.156 | 0.329 | 0.329 | 0.329 | inactive | 0.329 | inactive | 2.7 | 0.329 |
| CC(=O)NC[C@H]1CN(c2ccc(N3CCN(C(=O)C4CC(c5cccc(C(F)(F)F)c5)=NO4)CC3)c(F)c2)C(=O)O1 (mixture of isomers) | 1.35 | 1.35 | 2.7 | 1.35 | inactive | 1.35 | inactive | 2.7 | 1.35 |
| CC(=O)NC[C@H]1CN(c2ccc(N3CCN(C(=O)C4CC(c5ccc(C(F)(F)F)cc5)=NO4)CC3)c(F)c2)C(=O)O1 (mixture of isomers) | 0.676 | 0.676 | 0.676 | 0.676 | inactive | 0.676 | inactive | 2.7 | 0.329 |
| CC(=O)NC[C@H]1CN(c2ccc(N3CCN(C(=O)C4CC(c5ccccc5)=NO4)CC3)c(F)c2)C(=O)O1 (mixture of isomers) | 24.6 | 24.6 | 24.6 | 24.6 | inactive | 24.6 | inactive | 24.6 | 24.6 |
| CC(=O)NC[C@H]1CN(c2ccc(N3CCN(C(=O)C4CC(c5cccs5)=NO4)CC3)c(F)c2)C(=O)O1 (mixture of isomers) | 6.06 | 24.3 | 6.06 | 6.06 | inactive | 12.1 | inactive | 24.3 | 24.3 |
| CC(=O)NC[C@H]1CN(c2ccc(N3CCN(C(=O)C4CC(c5ccsc5)=NO4)CC3)c(F)c2)C(=O)O1 (mixture of isomers) | 12.1 | 6.06 | 6.06 | 12.1 | inactive | 12.1 | inactive | 24.3 | 12.1 |
| CC(=O)NC[C@H]1CN(c2ccc(N3CCN(C(=O)C4CC(c5ccccn5)=NO4)CC3)c(F)c2)C(=O)O1 (mixture of isomers) | 0.765 | 1.53 | 0.765 | 0.765 | inactive | 0.372 | inactive | 1.53 | 0.372 |
| CC(=O)NC[C@H]1CN(c2ccc(N3CCN(C(=O)C4CC(c5ccc(F)cc5)=NO4)CC3)c(F)c2)C(=O)O1 (mixture of isomers) | 0.74 | 0.74 | 1.48 | 0.74 | inactive | 0.74 | inactive | 0.74 | 0.74 |
| CC(=O)NC[C@H]1CN(c2ccc(N3CCN(C(=O)C4CC(c5ccc(Cl)cc5)=NO4)CC3)c(F)c2)C(=O)O1 (mixture of isomers) | 0.35 | 0.35 | 0.166 | 0.166 | inactive | 0.349 | inactive | 2.87 | 0.35 |
| COc1ccc(C2=NOC(C(=O)N3CCN(c4ccc(N5C[C@H](CNC(C)=O)OC5=O)cc4F)CC3)C2)cc1O (mixture of isomers) | 0.342 | 0.703 | 0.342 | 0.342 | inactive | 0.703 | inactive | 0.703 | 0.342 |
| CC(=O)NC[C@H]1CN(c2ccc(N3CCN(C(=O)C4CC(c5ccc6c(c5)OCO6)=NO4)CC3)c(F)c2)C(=O)O1 (mixture of isomers) | 0.344 | 0.344 | 0.163 | 0.163 | inactive | 0.344 | inactive | 2.82 | 0.344 |
| CC(=O)NC[C@H]1CN(c2ccc(N3CCN(C(=O)C4CC(c5ccc(C)cc5)=NO4)CC3)c(F)c2)C(=O)O1 (mixture of isomers) | 0.363 | 1.49 | 0.363 | 0.363 | inactive | 0.746 | inactive | 2.98 | 0.746 |
| CC(=O)NC[C@H]1CN(c2ccc(N3CCN(C(=O)C4CC(c5cccc([N+](=O)[O-])c5)=NO4)CC3)c(F)c2)C(=O)O1 (mixture of isomers) | 0.162 | 0.704 | 0.704 | 0.343 | inactive | 0.704 | inactive | 0.704 | 0.0866 |
| CC(=O)NC[C@H]1CN(c2ccc(N3CCN(C(=O)C4CC(c5ccco5)=NO4)CC3)c(F)c2)C(=O)O1 (mixture of isomers) | 1.56 | 1.56 | 1.56 | 0.781 | inactive | 0.781 | inactive | 6.25 | 0.781 |
| CC(=O)NC[C@H]1CN(c2ccc(N3CCN(C(=O)C4CC(c5ccc(F)c(F)c5)=NO4)CC3)c(F)c2)C(=O)O1 (mixture of isomers) | 0.349 | 0.349 | 0.716 | 0.349 | inactive | 0.349 | inactive | 0.716 | 0.349 |
| CC(=O)NC[C@H]1CN(c2ccc(N3CCOCC3)c(F)c2)C(=O)O1 [LINEZOLID] | 2.31 (≈ 0.781 µg/mL) | 4.63 (≈ 1.56 µg/mL) | 4.63 (≈ 1.56 µg/mL) | 4.63 (≈ 1.56 µg/mL) |  | 4.63 (≈ 1.56 µg/mL) |  | 9.26 (≈ 3.12 µg/mL) | 9.26 (≈ 3.12 µg/mL) |
| CN[C@H](CC(C)C)C(=O)N[C@H]1C(=O)N[C@@H](CC(N)=O)C(=O)N[C@H]2C(=O)N[C@H]3C(=O)N[C@H](C(=O)N[C@H](C(=O)O)c4cc(O)cc(O)c4-c4cc3ccc4O)[C@H](O)c3ccc(c(Cl)c3)Oc3cc2cc(c3O[C@@H]2O[C@H](CO)[C@@H](O)[C@H](O)[C@H]2O[C@H]2C[C@](C)(N)[C@H](O)[C@H](C)O2)Oc2ccc(cc2Cl)[C@H]1O [VANCOMYCIN] | 0.128 (≈ 0.185 µg/mL) | 4.21 (≈ 6.1 µg/mL) | 0.262 (≈ 0.38 µg/mL) | 0.262 (≈ 0.38 µg/mL) |  | 0.262 (≈ 0.38 µg/mL) |  | 1.05 (≈ 1.52 µg/mL) | 0.525 (≈ 0.761 µg/mL) |
